Compounds with a hit are over-represented: about 1.9% of the library has one in this group of screens.
NOD2 RIPK2 PPI = blocks binding of human NOD2 to RIPK2. CHO BLA complementation NOD2-RIPK2, CCF4 ratio. inhibition, % at 4.98 µM. 0.38% of 360,000 active. AID 624267; in the data active = inhibition above about 21%
TLR4-MyD88 BLA = inhibitors of human TLR4-MyD88 binding | O00206+Q99836 | HeLa CL3-4 TLR4/MyD88 BLA complementation, FRET ratio | inhibition, % at 8.4 µM | 0.18% of 200,000 active | AID 861; in the data active = inhibition above about 25%
Target sequence (O00206 whole entry, looked up): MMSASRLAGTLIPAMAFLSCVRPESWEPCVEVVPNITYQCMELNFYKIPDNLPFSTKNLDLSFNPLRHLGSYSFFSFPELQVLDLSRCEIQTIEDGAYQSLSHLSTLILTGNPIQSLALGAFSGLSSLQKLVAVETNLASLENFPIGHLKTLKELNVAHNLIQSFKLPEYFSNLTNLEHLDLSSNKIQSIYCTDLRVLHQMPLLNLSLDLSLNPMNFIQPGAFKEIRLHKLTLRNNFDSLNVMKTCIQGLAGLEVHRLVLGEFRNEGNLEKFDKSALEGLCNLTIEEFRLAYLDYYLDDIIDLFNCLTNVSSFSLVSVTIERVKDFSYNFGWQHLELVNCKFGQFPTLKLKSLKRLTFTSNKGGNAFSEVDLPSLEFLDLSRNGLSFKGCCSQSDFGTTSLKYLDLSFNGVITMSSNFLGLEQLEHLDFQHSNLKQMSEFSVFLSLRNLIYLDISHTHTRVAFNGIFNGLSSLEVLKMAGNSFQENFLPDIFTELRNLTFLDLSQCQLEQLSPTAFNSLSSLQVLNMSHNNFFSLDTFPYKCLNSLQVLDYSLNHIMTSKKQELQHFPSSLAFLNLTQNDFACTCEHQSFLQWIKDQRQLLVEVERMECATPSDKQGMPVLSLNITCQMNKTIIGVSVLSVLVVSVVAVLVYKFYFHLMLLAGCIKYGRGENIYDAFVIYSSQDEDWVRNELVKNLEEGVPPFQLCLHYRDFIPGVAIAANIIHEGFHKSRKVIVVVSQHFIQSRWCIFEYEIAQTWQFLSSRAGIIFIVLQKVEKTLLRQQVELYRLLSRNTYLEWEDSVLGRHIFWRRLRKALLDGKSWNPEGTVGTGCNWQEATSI
Target sequence (Q99836 whole entry, looked up): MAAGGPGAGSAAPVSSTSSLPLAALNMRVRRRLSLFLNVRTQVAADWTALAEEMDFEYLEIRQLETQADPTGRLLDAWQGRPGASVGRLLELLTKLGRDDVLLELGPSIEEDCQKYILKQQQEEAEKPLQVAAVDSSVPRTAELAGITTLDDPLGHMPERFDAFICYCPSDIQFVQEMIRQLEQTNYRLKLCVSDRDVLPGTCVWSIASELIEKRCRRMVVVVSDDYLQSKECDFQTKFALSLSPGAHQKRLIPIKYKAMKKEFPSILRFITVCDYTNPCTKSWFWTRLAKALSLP
NTR1 ag = NTR1 (human) agonism | AID 493036 | activation, % at 20 µM | NTR1-U2OS beta-arrestin-GFP spot imaging, agonist mode | 0.17% of 330,000 active;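 active = activation at or above 40% of the spot to cytoplasm intensity ratio, with at least 20 cells analyzed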
MC4R ag barr = activates human MC4R beta-arrestin recruitment; P32245; U2OS MC4R beta-arrestin complementation, luminescence; percent of melanotan II response, DMSO zero; activation, % at 8.9 µM; 0.98% of 360,000 active; AID 540308;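 active = activation above a per-plate cutoff, the mean activation of sample wells on that plate plus 3 SD, cut at about 8% in these data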
MC4R antagonist = antagonists of human melanocortin 4 receptor (MC4R) | inhibition, % at 6.5 µM | MC4R-expressing cells, MTII-stimulated cAMP, LANCE TR-FRET | AID 540295 | P32245 | 0.48% of 360,000 active;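 active = inhibition above its plate's cutoff, the mean of tested wells on that plate plus 3 SD, cut at about 29% in these data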
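Assay system: U2OS cells stably expressing human melanocortin 4 receptor (MC4R) / Dosing: 6.5 µM / Timing: compound 30 min, challenge 1 h, detection 1 h / Measured by: Eu-cAMP/anti-cAMP TR-FRET, emission 671 nm / Replicates: singlicate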
TLR9-MyD88 inh = TLR9-MyD88 interaction inhibition; Q9NR96+Q99836; CHO BLA complementation TLR9-MyD88, CCF4 FRET ratio; inhibition, % at 4.98 µM; 0.21% of 340,000 active; AID 504734;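 active = inhibition above the mean over all tested compounds plus 3 SD, cut at about 21% in these data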
MC4R barr ag = human MC4R beta-arrestin agonism confirmation; U2OS MC4R beta-arrestin recruitment, luminescence; scaled DMSO 0%, Melanotan II 100%; AID 602192; shares compounds with MC4R ag barr; activation, % at 8.9 µM; 31% of 2,400 active;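 active = mean activation across replicates above the hit cutoff set in the earlier primary screen, cut at about 8% in these data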
MOR DOR agonist = activates mu-delta opioid heterodimer, MC4R agonist counter-screen. shares compounds with MC4R ag barr. U2OS PathHunter beta-arrestin, beta-gal luminescence; percent of deltorphin B response, DMSO zero. activation, % at 9.2 µM. 5.8% of 2,400 active;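 active = mean activation across replicates exceeds the hit threshold derived in the earlier primary screen, cut at about 18% in these data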
NOD2-RIPK2 conf = NOD2-RIPK2 interaction inhibition confirmed | shares compounds with NOD2 RIPK2 PPI | CHO cells, NOD2-RIPK2 BLA complementation, CCF4 FRET | inhibition, % at 4.98 µM | 70% of 1,200 active | AID 624370;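 active = mean inhibition across replicates above a set limit taken from the earlier primary screen, cut at about 21% in these data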
NOD2 BLA counter = counter-screen for NOD2-RIPK2 interaction inhibitors: BLA reporter; shares compounds with NOD2 RIPK2 PPI; CHO BLA reporter, CCF4 FRET ratio, counterscreen; inhibition, % at 4.98 µM; 57% of 1,200 active; AID 624371;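 active = mean inhibition above the low-control mean inhibition plus three low-control SD, cut at about 11% in these data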
A number is an active result; n = inactive; x = no result given.

SMILES | NOD2 RIPK2 PPI | TLR4-MyD88 BLA | NTR1 ag | MC4R ag barr | MC4R antagonist | TLR9-MyD88 inh | MC4R barr ag | MOR DOR agonist | others
Cc1ccc2nc(N(CCN(C)C)C(=O)/C=C/c3cccs3)sc2c1 | 22 | n | n | 16 | n | n | n | n | NOD2-RIPK2 conf=32;NOD2 BLA counter=25
Cc1ccc(NC(=O)c2cc(-c3cccc(O)c3)on2)cc1C | n | n | n | 9.6 | n | n | n | n
CC(=O)c1cccc(NC(=O)c2cccc3c(-c4cccc(C(N)=O)c4)coc23)c1 | n | x | x | 20 | n | x | n | n
CCCCCCCNC(=O)C1(CC2CC(c3ccc(Cl)cc3)=NO2)CCNCC1 (stereo not drawn) | n | x | n | 9.7 | n | n | 24 | n
CCCC(C)NCC(=O)Nc1ccccc1-c1ccccc1 (stereo not drawn) | n | n | n | n | n | n | x | x
CC1(Oc2cnc(Cl)c3ccccc23)CCN(Cc2ccc(-c3ccccn3)cc2)C1 (stereo not drawn) | n | x | x | n | n | x | x | x
Cc1ccc2nc(-c3ccc(NC(=O)CN4CCN(c5ccccn5)CC4)cc3)sc2c1 | n | x | n | 10.0 | n | x | n | n
O=C(COc1cc(Cl)ccc1Cl)Nc1ccc2[nH]c(=O)[nH]c2c1 | n | x | n | 12 | n | n | n | n
COc1ccc(NC(=O)c2cc([N+](=O)[O-])ccc2NC(=O)CNCc2ccccn2)c(OC)c1 | n | x | n | 13.0 | n | n | 13.4 | n
CCCOc1ccc(F)cc1-c1cc(C(=O)Nc2ccc(C(C)C)cc2)[nH]n1 | n | x | x | 21 | n | x | n | n
Nc1ccc(C(=O)N/N=C/c2c[nH]c3ccccc23)cc1 | n | x | n | n | n | n | x | x
Cc1nn(-c2ccccc2)c2c1C(c1ccc([N+](=O)[O-])cc1)N1C(=N2)C(=O)Nc2ccccc21 (stereo not drawn) | n | n | n | n | n | n | x | x
Cc1ccc2c(Cl)cc(Cl)c(OCC(=O)NC(=O)NCc3ccco3)c2n1 | n | n | n | 11 | n | n | n | n
CCc1nc2ccc(C(=O)NCCCn3ccnc3)cn2c1N(C)CCC(C)C | n | x | x | n | n | x | x | x
Cc1nn(-c2cc(N3CCCC3)ccc2[N+](=O)[O-])c(=O)c2ccccc12 | n | n | n | n | n | n | x | x
OC(CNCCc1ccc(Cl)cc1)COc1ccc2ccccc2c1 (stereo not drawn) | n | n | x | 20.0 | n | n | 14.8 | n
O=C(CNC(=S)NC(=O)c1ccccc1Br)c1ccccc1 | n | n | n | 21 | n | n | n | n
Cc1ccc2cc3c(NC(=O)c4ccco4)nn(CC(C)C)c3nc2c1 | n | n | n | 13 | n | n | n | n
O=C(Nc1ccc2oc(-c3cccc(F)c3)nc2c1)c1ccccc1F | n | n | n | 27 | n | n | 16 | n
Cc1nn(Cc2ccccc2Cl)c(C)c1NC(=O)c1ccn(C)n1 | n | n | n | n | n | n | x | x
Fc1ccc(C2CC(c3ccco3)n3ncnc3N2)cc1 (stereo not drawn) | n | n | n | n | n | n | x | x
COc1ccc(NC(=O)NCCCCc2ccccc2)cc1 | n | x | n | n | n | n | x | x
O=C(CCCCCn1c(SCC(=O)c2ccccc2)nc2ccccc2c1=O)NCc1ccco1 | n | n | n | 28 | n | n | n | n
O=C(Nc1ccc2c(c1)Cc1ccccc1-2)c1ccc(Br)o1 | n | n | n | 10 | n | n | n | n
CC(C)NC(=O)c1cc(C2CCCCN2C(=O)c2ccc(C(C)C)cc2)on1 (stereo not drawn) | n | x | x | n | n | x | x | x
SMILES | NOD2 RIPK2 PPI | TLR4-MyD88 BLA | NTR1 ag | MC4R ag barr | MC4R antagonist | TLR9-MyD88 inh | MC4R barr ag | MOR DOR agonist | others
CC1=CC(=O)C(C(C)C)=C/C1=C(\c1cc(C(C)C)c(OP(=O)(O)O)cc1C)c1ccccc1C(=O)O | n | x | n | n | n | n | x | x
c1ccc(-c2sc3ccccc3c2-c2ccc(OCCN3CCCC3)cc2)cc1 | 23 | x | n | 14 | n | n | 32 | n | NOD2-RIPK2 conf=n;NOD2 BLA counter=n
CC(C)c1ccc(-n2c(-c3ccccc3)c[n+]3c2CCc2ccccc2-3)cc1 | n | n | x | n | n | n | x | x
C=CCOc1ccc(Br)cc1/C=C1/SC(=Nc2ccc(C(=O)O)cc2)NC1=O | n | n | x | n | n | n | x | x
O=C(COC(=O)c1cc(Br)ccc1O)Nc1ccc2c(c1)OCCO2 | n | x | n | n | n | n | x | x
Cc1c(CCOC(=O)CC23CC4CC(CC(C)(C4)C2)C3)sc[n+]1CC(=O)c1ccccc1 | n | n | n | 9.8 | n | n | 20 | n
CC1=CC(C)(C)n2c(O)c(N=NC(N)=S)c3cccc1c32 | n | n | n | 11 | n | n | n | n
COc1ccc(S(=O)(=O)N2CCOCC2)cc1NC(=O)c1ccccc1-c1ccc(C(F)(F)F)cc1 | n | n | n | 10 | n | n | n | n
COc1ccc2[nH]c3c(Cl)ncnc3c2c1 | n | n | n | n | n | n | x | x
COc1ccc(/C=N/NC(=O)c2ccc(COc3ccccc3Cl)o2)cc1 | n | n | n | 9.9 | n | n | n | n
COCC(O)CNc1ccccc1 (stereo not drawn) | n | n | n | n | n | n | x | x
O=c1[nH]c(=O)n(CCCc2ccccc2)cc1-c1ccccc1 | n | x | x | n | n | n | x | x
C[C@@H]1CCCCO[C@H](CN(C)C(=O)Cc2ccccc2)[C@@H](C)CN([C@H](C)CO)C(=O)c2cc(NC(=O)Nc3ccccc3)ccc2O1 | n | x | x | n | n | n | x | x
CC1CC(C)CN(S(=O)(=O)c2ccc(C(=O)Nc3sccc3C(N)=O)cc2)C1 (stereo not drawn) | n | n | n | 13 | n | n | 14 | n
Cc1ccc(-c2cc(=O)c3cc(F)ccc3[nH]2)cc1 | n | n | n | n | n | n | x | x
O=S(=O)(c1ccc(F)c(Cl)c1)N1CCN(C/C=C/c2ccccc2)CC1 | n | x | n | n | n | n | x | x
COc1ccc(Cn2c(SCc3ccccc3C)nc3cc(OC)c(OC)cc3c2=N)cc1 | n | n | n | 26 | n | n | n | 27
OC1(c2cccc(C(F)(F)F)c2)CCN(c2ncnc3c2[nH]c2ccc(F)cc23)CC1 | n | n | x | 9.8 | n | n | n | n
COc1ccc(C(=O)Nc2ccccc2-c2nnn(CC(=O)NCc3ccco3)n2)cc1 | n | n | n | 11 | n | n | 10 | n
Cc1ccccc1-c1nc(-c2ccc(NC(=O)c3ccc(Br)o3)cc2)no1 | n | n | n | 30 | n | n | 21 | n
